A short description of data set [1]: Biodistribution in mesenteric lymph nodes after oral administration. The class given is in vivo, mice. The procedure, abridged:
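Male ICR mice (20 ± 2 g), acclimatised 1 week. Single oral dose of 4 mg/kg DiR as free-dye solution or liposomes (dye at 8% w/w in lipid). Mice killed at 1, 2, 4 and 6 h; intestinal tracts and MLNs excised for ex vivo fluorescence imaging (means ± SD, n = 3). Dil formulations given orally at 4 mg/kg; MLNs examined by CLSM at 4 h.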

The nature of another data set: In vitro release assay. In kind it is physicochemical. The settings on record: 37°C. The procedure, abridged:
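Dynamic dialysis, bag MWCO 8–14 kDa. Liposomal DHA, or DHA dispersed in 0.5% w/v carboxymethyl cellulose sodium as control. Incubated in SGF (pH 1.2) for 2 h, then SIF (pH 6.8) for 22 h, at 37 ± 0.5°C with shaking at 150 rpm. Medium sampled at 0.5–24 h and replaced with fresh medium. DHA measured by UV‒Vis after treatment in 2% NaOH:ethanol (4:1, v/v) at 60°C for 30 min; absorbance at 238 nm.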

A short description of data set [2]: Intestinal lymphatic transport inhibition study. The class given is in vivo, rats. The settings on record: CHX 3.0 mg/kg i.p. 1 h before, oral 10 mg/kg DHA. The procedure, abridged: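 Male Sprague-Dawley rats (200 ± 20 g) given cycloheximide 3.0 mg/kg i.p. to block chylomicron secretion. One hour later, oral DHA suspension or liposomal DHA at 10 mg/kg DHA equivalent. Plasma DHA quantified by validated HPLC‒MS/MS after ether extraction, with artemisinin as internal standard. Means ± SD, n = 4.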

Structures are written as SMILES.

For `CCCCCCCCCCCCCCCCCCN1/C(=C/C=C/C2=[N+](CCCCCCCCCCCCCCCCCC)c3ccccc3C2(C)C)C(C)(C)c2ccccc21.[O-][Cl+3]([O-])([O-])[O-]` [free Dil, 1,1’-Dioctadecyl-3,3,3’,3’-tetramethylindocarbocyanine perchlorate], in data set [1] (oral 4 mg/kg Dil, 4 h), the “red fluorescence signal in the MLNs (CLSM)” value is given as “negligible”.
For `CCCCCCCCCCCCCCCCCCN1/C(=C/C=C/C=C/C=C/C2=[N+](CCCCCCCCCCCCCCCCCC)c3ccccc3C2(C)C)C(C)(C)c2ccccc21.[I-]` [free DiR, 1,1’-dioctadecyl-3,3,3’,3’-tetramethylindotricarbocyaine iodide], the “accumulation / fluorescence signal in the MLNs (ex vivo imaging)” value in data set [1] (oral 4 mg/kg DiR) is “rare fluorescence signal”.
With `C[C@H]1[C@@H](O)O[C@@H]2O[C@@]3(C)CC[C@H]4[C@H](C)CC[C@@H]1[C@@]24OO3` [DHA, Dihydroartemisinin], the “cumulative release rate of DHA at 12 h” value in the data set “In vitro release assay” (SGF 2 h then SIF) was 94.29%. In addition, in the data set “In vitro release assay” (SGF pH 1.2, 2 h), the “DHA released during the first 2 h in SGF” value is on record as “more than 65%”. Besides, in data set [2], the “decrease of AUC0~8 of DHA in CHX pretreated rats” value was “little influence” and the “decrease of Cmax of DHA in CHX pretreated rats” value is given as “little influence”.

These data come from article PMC11164214 (International Journal of Nanomedicine, 2024).
